Measured values: ChEMBL document CHEMBL1154766, “Synthesis and biological evaluation of new podophyllic aldehyde derivatives with cytotoxic and apoptosis-inducing activities” (2010)
Activity calls are given as the source filed them. The calls are words filed in the database; no cut-off is given here.

Legend:
MDA-MB-231 = test: Cytotoxicity against human MDA-MB-231 cells after 72 hrs by SRB assay; assay type: functional; conditions: MDA-MB-231, 72 h
Method in brief: (§1)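 SRB growth assay: 5 × 10³ cells/well in RPMI, attached 18 h drug-free, then compound added in DMSO/H₂O 3:7 for 72 h. Fixed with cold 50% TCA 60 min at 4 °C, stained 0.4% SRB in 1% acetic acid 10 min, bound dye solubilized in Tris, OD 490 nm. GI50 from 100[(T−T0)/(C−T0)] = 50; mean of triplicates.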

A549 = test: Cytotoxicity against human A549 cells after 72 hrs by SRB assay; assay type: functional; conditions: A549, 72 h; method in brief: as §1
HT-29 [1] = test: Cytotoxicity against human HT-29 cells after 72 hrs by SRB assay; assay type: functional; conditions: HT-29, 72 h; method in brief: as §1
HT-29 [2] = test: Induction of apoptosis in human HT-29 cells assessed as accumulation at subG1 phase at 1 uM after 24 hrs by flow cytometry; assay type: functional
Method in brief: (§2)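 HT-29 cells incubated at 1 μM for 24, 48 or 72 h alongside untreated controls. (3-5) × 10⁵ cells fixed overnight in 70% ethanol at 4 °C, PBS-washed three times, then treated 1 h at room temperature with 1 mg/mL RNase A and 20 μg/mL propidium iodide. DNA content read by flow cytometry; apoptosis taken as % cells in sub-G1 peak. Representative of three independent experiments.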

HT-29 [3] = test: Cell cycle arrest in human HT-29 cells assessed as accumulation at G0/G1 phase at 1 uM after 24 hrs by flow cytometry; assay type: functional; method in brief: as §2
HT-29 [4] = test: Cell cycle arrest in human HT-29 cells assessed as accumulation at S phase at 1 uM after 24 hrs by flow cytometry; assay type: functional; method in brief: as §2
HT-29 [5] = test: Cell cycle arrest in human HT-29 cells assessed as accumulation at G2/M phase at 1 uM after 24 hrs by flow cytometry; assay type: functional; method in brief: as §2
HT-29 [6] = test: Induction of apoptosis in human HT-29 cells assessed as accumulation at subG1 phase at 1 uM after 48 hrs by flow cytometry; assay type: functional; method in brief: as §2
HT-29 [7] = test: Cell cycle arrest in human HT-29 cells assessed as accumulation at G0/G1 phase at 1 uM after 48 hrs by flow cytometry; assay type: functional; method in brief: as §2
HT-29 [8] = test: Cell cycle arrest in human HT-29 cells assessed as accumulation at S phase at 1 uM after 48 hrs by flow cytometry; assay type: functional; method in brief: as §2
HT-29 [9] = test: Cell cycle arrest in human HT-29 cells assessed as accumulation at G2/M phase at 1 uM after 48 hrs by flow cytometry; assay type: functional; method in brief: as §2
HT-29 [10] = test: Induction of apoptosis in human HT-29 cells assessed as accumulation at subG1 phase at 1 uM after 72 hrs by flow cytometry; assay type: functional; method in brief: as §2
HT-29 [11] = test: Cell cycle arrest in human HT-29 cells assessed as accumulation at G0/G1 phase at 1 uM after 72 hrs by flow cytometry; assay type: functional; method in brief: as §2
HT-29 [12] = test: Cell cycle arrest in human HT-29 cells assessed as accumulation at S phase at 1 uM after 72 hrs by flow cytometry; assay type: functional; method in brief: as §2
HT-29 [13] = test: Cell cycle arrest in human HT-29 cells assessed as accumulation at G2/M phase at 1 uM after 72 hrs by flow cytometry; assay type: functional; method in brief: as §2
HT-29 [14] = test: Induction of microtubule disruption in human HT-29 cells at 1 uM after 24 hrs; assay type: cell-based
Method in brief: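 HT-29 cells on poly-L-lysine coverslips exposed to 1 μM for 24 h, washed in HPEM (pH 6.6), fixed with 4% paraformaldehyde 15 min, permeabilized with 0.5% Triton X-100. Anti-α-tubulin mouse monoclonal (1:150, 1 h) then CY3 anti-mouse IgG (1 h, 4 °C); nuclei DAPI-stained; imaged by confocal microscopy. Representative of at least three experiments.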

Compound	GI50 (MDA-MB-231) [nM]	GI50 (A549) [nM]	GI50 (HT-29 [1]) [nM]	Activity (HT-29 [2]) [%]	Activity (HT-29 [3]) [%]	Activity (HT-29 [4]) [%]	Activity (HT-29 [5]) [%]	Activity (HT-29 [6]) [%]	Activity (HT-29 [7]) [%]	Activity (HT-29 [8]) [%]	Activity (HT-29 [9]) [%]	Activity (HT-29 [10]) [%]	Activity (HT-29 [11]) [%]	Activity (HT-29 [12]) [%]	Activity (HT-29 [13]) [%]	Activity (HT-29 [14])
COc1cc([C@@H]2c3cc4c(cc3C=C(C=O)[C@H]2C(=O)OCCCBr)OCO4)cc(OC)c1OC	170	130	140	29.2	46.9	9.7	14.2	34.6	38.9	8.4	18.1	67.7	31.6	0.3	0.4	inactive
CCCCCCCOC(=O)[C@@H]1C(C=O)=Cc2cc3c(cc2[C@H]1c1cc(OC)c(OC)c(OC)c1)OCO3	2500	1000	1000	19.6	14.6	42.6	23.2	29.2	25.3	29.6	15.9	82.3	16.7	0.4	0.6	inactive
